# Experimental data reported in the EternaBench riboswitch data.
# Tested on: MS2 coat protein
# Test: apparent Kd, MS2 coat protein; higher = weaker binding; RNA-MaP array; FMN 200 µM where present
# Procedure, shortened: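 On Illumina sequencing-chip clusters, designs were transcribed by stalled E. coli RNA polymerase and titrated with SNAP-549-labelled MS2 coat protein (0.7 or 1.5 nM, doubling to 3 µM), without and then with constant ligand, in 100 mM Tris-HCl pH 7.5, 80 mM KCl, 4 mM MgCl2, BSA, DTT, yeast tRNA and Tween-20. Apparent Kd is the median of filtered per-cluster curve fits to green signal normalised to red-channel RNA signal and control-cluster median Fmax.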
# [1] = designed as: ON switch for flavin mononucleotide, no ligand
# [2] = ligand present: flavin mononucleotide, designed as: ON switch for flavin mononucleotide
# [3] = designed as: OFF switch for flavin mononucleotide, no ligand
# [4] = ligand present: flavin mononucleotide, designed as: OFF switch for flavin mononucleotide
Sequence,apparent Kd [1],apparent Kd [2],apparent Kd [3],apparent Kd [4]
AGCUACGUUUCGUAGCAGUGUCAUCGAGAAGGCCCUGACAUGAGGAUCACCCAUGUUGUUACAUGGGAGGAUAUCGAUGAUACG,12.2 nM,4.68 nM,–,–
AGCUAGAGAGGAUAUACGUGGAAAAAAAAAGUCUGAUCCCUACAUGAGGAUCACCCAUGUAGAAGGCUCUGGCA,–,–,30.9 nM,15.1 nM
AGCUAGGCAGGAUAUACGUAAAUGUCGAAAGACGUAUUGGGACAUGAGGAUCACCCAUGUAGAAGGGUCUAGCA,–,–,37.6 nM,123 nM
AGCUAGUACCGAGGAUAUACAUACAUGAGGAUCACCCAUGUAUACAUGAAUUAAUGAGACUACAUGUAGAAGGCGGUACUAGCA,69.1 nM,16 nM,–,–
AGCUAGUCAGGAUAUACGAACAUGUCAAAAGACGUGAACCCACAUGAGGAUCACCCAUGUAGAAGGGACUAGCA,–,–,26 nM,65.7 nM
AGCUAUUACGAAGGAUAUUCUGACAUGAGGAUCACCCAUGUCUUCAUGAUUUAUUGUGAUCACAUGAAGAAGGUCGUACUAACA,198 nM,48.3 nM,–,–
AGCUGACGAGGAUAUACAUGAGGAUCACCCAUGUUGGUUCAGCGACUUCGGUCGCAAUGUAGAAGGCGUCAGCU,–,–,450 nM,327 nM
AGCUGGUGACAGCAUCGAGCUAAACAUGAGGAUCACCCAUGUAGAAGGCUGUACGGUUACCGUACAGAGGAUAUACAAAGCUCG,–,–,6.06 nM,7.17 nM
AGCUGUGGCCGAGGAUAUCUAACAAUCCCAACCGAAAUAUAAUCGGACAUGAGGAUCACCCAUGUAGAGAAGGCGGUCUCAGCA,–,–,208 nM,329 nM
AGCUGUGGCCGAGGAUAUCUGACUUCAAUAACCGAAAUAUAAUCGGACAUGAGGAUCACCCAUGUAGAGAAGGCGGUCUCAGCA,–,–,17.1 nM,24.9 nM
AGCUGUGGCCGAGGAUAUCUGUUUCAUAAAACCGAAAUAUAAUCGGACAUGAGGAUCACCCAUGUAGAGAAGGCGGUCUCAGCA,–,–,16.6 nM,14.9 nM
AGCUGUGGCCGAGGAUAUGCUACUUCAAUAACCGAAAUAUAAUCGGACAUGAGGAUCACCCAUGUAGAGAAGGCGGUCUCAGCA,–,–,14 nM,11 nM
AGGAAACAUGAGGAUCACCCAUGUAAAAAUAUGGGAGGAUAUGCGAAAAGAAACAAAGAAGCAGAAGGCCUAAGAA,89.8 nM,23.1 nM,–,–
AGGAAACAUGAGGAUCACCCAUGUGAGGAUAUUUGAAAGAAAAGAAAAGAAAGAAGAAGAAGAAGGCACAAGAA,–,–,32.4 nM,35.5 nM
AGGAGAAAUGUAGGAUAUGUAUAUAUAUAUGGGCAAAGCGCAUAUAUAUAUACAGAAGGACAUGAGGAUCACCCAUGUUUCCCU,–,–,11.4 nM,13.5 nM
AGGAGGUCAGGAUAUGCAUGGCGGGACUUGCGUCGUGGCGUGCAGAAGGGACAUGAGGAUCACCCAUGUGGAGA,–,–,86.1 nM,220 nM
AGGAUAGGAAAAUUUGUCCAUUGUACAGAAGGCCAACAUGAGGAUCACCCAUGUAAGAAAAGGAUGGAGGAUAUGUAUAGGGCC,37.6 nM,10.6 nM,–,–
AGGCCACAAGGAUAUACAUGAGGAUCACCCAUGUAGAAAGACGUGUGGUCAUGUUCGAGUAGAAGGUGUAGCGG,–,–,12.9 nM,12.7 nM
AGGCGGGUAGGAUAUAUUUUCGUCAACAUGAGGAUCACCCAUGUGUCCUGAAGUGAUAUCAUAGAAGGGCCCAGCU,–,–,25.4 nM,33.8 nM
AGGGAGGAAGCUGAGGAUAUCGUAAGGAGGACAUGAGGAUCACCCAUGUGUGUGGAAUUGGAGGACGAGAAGGCAGAGGAGUGGG,31.5 nM,36 nM,–,–
AGGGCGGGAGGAUAUCCAAUAUAUGACAUGAGGAUCACCCAUGUUUCCACUCGUACCUCCGGAGAAGGCCCGCCCA,–,–,24.4 nM,22.3 nM

Sequence,apparent Kd [1],apparent Kd [2],apparent Kd [3],apparent Kd [4]
AGGUAAACCACAGGAUAUGGCUAGCAUAGCUAGCCAGAAGGGUGGUCGAAACCAUGUAAAUACAUGAGGAUCACCCAUGUAUCC,566 nM,75.3 nM,–,–
AGGUAACAUGAGGAUCACCCAUGUCAGGAUAUCAUGAAGAGUAGAUUAGAGGAGAGGUUGAGAAGGGACUAUAU,–,–,59.9 nM,35.3 nM
AGGUAAGACUUAAUUGUGCUGGUGAGAAGGCAAAUGGUUGUGACCAACAUGAGGAUCACCCAUGUUGAGGAUAUCAUCGGUAUC,–,–,86.2 nM,361 nM
AGGUAAGAGUUAAUUGUGACGGUGAGAAGGCAAUAGUUUGUGACCGACAUGAGGAUCACCCAUGUUGAGGAUAUCACCACCUAC,–,–,9.59 nM,40.1 nM
AGGUGAGCUCGAUGGCGACAUGAGGAUCACCCAUGUACGAUCAGAAGGGCUCGGGCAAGAAGUGGGCAGGAUAUGGUCGGUGCC,–,–,3.88 nM,4.51 nM
AGUAACAGAGGAUAUACUAUUUUAUGUGUUUAUUAUUUUGAACAUGAGGAUCACCCAUGUAGAAGGCUGAAUAA,–,–,27 nM,30.1 nM
AGUAACAGAGGAUAUACUGUUUUAUGUGUUUGUUAUUUUAAACAUGAGGAUCACCCAUGUAGAAGGCUGAAUAA,–,–,24.3 nM,23.4 nM
AGUAAGAUGCAGAAGGUGUCAGCGAGAGCUACGACAUGAGGAUCACCCAUGUACUAGAUAGAGUACAAGGAUAUGCAUCUUACA,729 nM,35.1 nM,–,–
AGUAAGAUGCAGAAGGUGUCAGCGAGAGCUGCGACAUGAGGAUCACCCAUGUACCGGUGACGGUACAAGGAUAUGCAUCUUACA,882 nM,360 nM,–,–
AGUAAGAUGCAGAAGGUGUCAGCGAGAGCUGCGACAUGAGGAUCACCCAUGUACUAGUGAGAGUACAAGGAUAUGCAUCUUACA,313 nM,45.7 nM,–,–
AGUAAGAUGCAGAAGGUGUUAGCUAGAGCUACGACAUGAGGAUCACCCAUGUACUAGAAACAGUACAAGGAUAUGCAUCUUACC,18.9 nM,6.52 nM,–,–
AGUAAGUUUGAGAAGGUGAAGUGGAAACAUGAGGAUCACCCAUGUAUUAGGAAGCCUGGUUUUGUCAAGGAUAUCGGGUUUACA,17.9 nM,16.5 nM,–,–
AGUACCAUGUAGAAGGGAUAUCUGAUUCAGAUAUCAGGAUAUACAUGAGGAUCACCCAUGUAAAUGUACUGCACGAAAGUGCAA,–,–,18 nM,37.9 nM
AGUACUACAGGAUAUACAUGAGUGAUACUCAUAUACCUACUACAUGAGGAUCACCCAUGUAGAAGGGUAGUACA,–,–,14.9 nM,11.7 nM
AGUAUGCGGCAGGAUAUCCAUCCGCGAAAAGGUGGAGAAGGGCUGACAUGAGGAUCACCCAUGUGCGUUUUGUA,–,–,56 nM,40 nM
AGUCGGAGCAGAGGAUAUAUACAUGAGGAUCACCCAUGUAAAUGAAUAAGCUGGAAACAGCAUGUAUAGAAGGCUGCUCCGACA,–,–,45.6 nM,125 nM
AGUCUGCGAGGAUAUACAUGAGGAUCACCCAUGUGCGAGAUACUAGUGAGGUCGAUUGGUAGAAGGCGCGGACA,–,–,111 nM,66.1 nM
AGUGCUAUGUAGAAGGCAGAUCUGAUUCAGAUCUGAGGAUAUACAUGAGGAUCACCCAUGUUAUGCACCAGCACGAGAGUGCAG,–,–,9.24 nM,22.6 nM
AGUGUCAUCGAGAAGGCCUCAUGGACAUGAGGAUCACCCAUGUAAAAUGGGAGGAUAUCGAUGAUACAGCUACGUUUCGUAGCA,226 nM,69.7 nM,–,–
AGUGUCAUCGAGAAGGCCUUAAGAACAUGAGGAUCACCCAUGUAACAUGGGAGGAUAUCGAUGAUACAGCUACGUUUCGUAGCA,12.4 nM,5.21 nM,–,–
AGUGUGUGGCAGGAUAUUCCGGUCGUUGGUCGGGAAGAAGGGUCUACAUGAGGAUCACCCAUGUGACCGGUUGA,–,–,25.6 nM,25.6 nM
